Experiment [1] in a line: (§1) Inhibition of human HL60 cells-derived chymotrypsin-like proteasome activity. In kind it is subcellular. The settings on record: hl-60. Put shortly: (§2)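 Proteasome-enriched fraction from HL-60 cells, prepared by 100 000g spin, then 5% and 12% PEG (w/v) fractionation and 2-fold dilution in 10 mM Tris-EDTA pH 7.5. Fraction at final 50 µg/mL in 155 mM Tris, 10 mM EDTA, pH 7.4. Preincubated with inhibitor 30 min at room temperature, then 10 µM Suc-LLVY-AMC for 1 h. Free AMC read at ex 360/em 460 nm. IC50 reported.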

In experiment [2] the test system is HL-60. Kind of experiment: Inhibition of human HL60 cells-derived chymotrypsin-like proteasome activity at 28 uM. In kind it is subcellular.
The subject of experiment [3] is HL-60. The experiment is described as §1. In kind it is subcellular. Put shortly:
as §2

In the next experiment the test system is KB. Kind of experiment: In vivo cytotoxicity against human KB cells by hollow fiber assay. Type of experiment: functional.
The next experiment relates to Col2. Kind of experiment: In vivo cytotoxicity against human Col2 cells by hollow fiber assay. Type of experiment: functional.
A short description of experiment [4]: In vivo cytotoxicity against human RPE1 cells expressing human telomerase reverse transcriptase by hollow fiber assay. In kind it is functional, TERT-RPE1.

Each structure is given as a SMILES string. pIC50: −log10 of the molar value. Calls of active or inactive are those of the source. No cut-off for these calls is given here.

`CCCCCCCC/C=C\CCCC[C@@H](O)[C@@H](O)C(CO[C@@H]1O[C@H](CO)[C@@H](O)[C@H](O)[C@H]1O)NC(=O)[C@@H](O)CCCCCCCCCCCCCCCCCCCCCC` (stereo not given in full) [SUMATRANOSIDE]: in experiment [1], the pIC50 is 4.52.
For `O=C(/C=C/c1ccccc1)O[C@@H]1Cc2c(O)cc3c(c2O[C@@H]1c1ccc(O)c(O)c1)[C@H]1c2c(O)cc(O)cc2O[C@@](c2ccc(O)c(O)c2)(O3)[C@@H]1O`, the inhibition in the experiment with HL-60 [2] was less than 10%.
Take `CCCCCCCC/C=C\CCCC[C@@H](OC(C)=O)[C@@H](OC(C)=O)[C@H](COC(C)=O)NC(C)=O`: in the experiment with HL-60 [3], the result was inactive. For the same molecule, the ED50 (in the experiment on KB; with Col2; in experiment [4]) was more than 5 µg/mL each time.
With `CCCCCCCCCCCCCCCCCCCCCC[C@@H](OC(C)=O)C(=O)OC`, the outcome in the experiment on HL-60 [3] was inactive. Further, the ED50 (in the experiment on KB; in the experiment with Col2; in experiment [4]) was more than 5 µg/mL throughout.

Values taken from ChEMBL document CHEMBL1148953, “Activity-guided fractionation of the leaves of Ormosia sumatrana using a proteasome inhibition assay” (J Nat Prod, 2004).
